pEC50, pIC50: −log10 of the molar value. Converted amounts (≈) assume the structure as drawn.
How the values were obtained:
[1] = tested on: Trypanosoma brucei brucei; experiment: Anti-parasitic activity against bloodstream form of Trypanosoma brucei brucei Lister 427 after 72 hrs by resazurin-based assay; type: functional; conditions: Lister 427, 72 h
In short: (§1)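 Bloodstream-form T. brucei, modified resazurin-based viability assay. EC50 is the arithmetic mean of at least two independent determinations, each run in triplicate.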

[2] = tested on: Trypanosoma brucei brucei; experiment: Anti-parasitic activity against bloodstream form of Trypanosoma brucei brucei Lister 427 at 10 uM after 72 hrs by resazurin-based assay relative to control; type: functional; conditions: Lister 427, 72 h; in short: as §1
[3] = Cytotoxicity against human A549 cells assessed as cell growth by Cell titer-Glo assay; type: cell-based
In short: (§2)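 A549 and WI-38 cells grown in DMEM with 10% v/v FCS, streptomycin 100 µg/ml and penicillin G 100 U/ml. Cell number read as cellular ATP by CellTiter-Glo luminescence. Growth 60–100% scored non-cytotoxic, 0–60% cytostatic, below 0 cytotoxic.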

[4] = Cytotoxicity against human […] cells assessed as cell growth at 10 uM by Cell titer-Glo assay relative to control; type: cell-based; conditions: WI-38 cells, read-out: Activity; in short: as §2
[5] = Cytotoxicity against human […] cells assessed as cell growth by Cell titer-Glo assay; type: cell-based; conditions: WI-38 cells; in short: as §2
786-0 = experiment: Mitochondrial toxicity in human 786-O cells at 10 uM by mitotracker red chloromethyl-Xrosamine staining based-uptake method relative to control; type: cell-based; conditions: 786-0, 10 µM
In short: (§3)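 786-O renal carcinoma cells kept in RPMI-1640 with 2 mM glutamine, 10% v/v FCS, streptomycin 100 µg/ml and penicillin G 100 U/ml. Mitochondrial toxicity monitored by MitoTracker Red CMXRos uptake with high-content imaging.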

[6] = Mitochondrial toxicity in human 786-O cells by mitotracker red chloromethyl-Xrosamine staining based-uptake method; type: cell-based, 786-0; in short: as §3
Aurora kinase B = Aurora kinase B (Homo sapiens, UniProt Q96GD4); experiment: Inhibition of N-terminal-GST-tagged recombinant full length human Aurora B expressed in baculovirus infected Sf9 cells at 10 uM using native Swine Myelin Basic Protein as substrate measured after 60 mins by ADP-Glo assay relative to control; conditions: probe native Swine Myelin Basic Protein
In short: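 Aurora B kinase activity measured by ADP-Glo, which detects ADP formed through a coupled luciferase luminescence read-out.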

CYP2C9 = CYP2C9 (Homo sapiens, UniProt P11712); experiment: Inhibition of human CYP2C9 expressed in baculovirus-infected insect cells at 10 uM using Luciferin-H as substrate in presence of NADPH by P450-Glo luminescence assay relative to control; conditions: probe Luciferin-H
Cytochrome P450 2C9 = Cytochrome P450 2C9 (Homo sapiens, UniProt P11712); experiment: Inhibition of human CYP2C9 expressed in baculovirus-infected insect cells using Luciferin-H as substrate in presence of NADPH by P450-Glo luminescence assay
CYP2C19 = CYP2C19 (Homo sapiens, UniProt P33261); experiment: Inhibition of human CYP2C19 expressed in baculovirus-infected insect cells at 10 uM using Luciferin-H EGE as substrate in presence of NADPH by P450-Glo luminescence assay relative to control; type: ADME; conditions: probe Luciferin-H EGE
In short: (§4)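 CYP enzymes as microsomal preparations from baculovirus-infected insect cells, run on the P450-Glo luminogenic substrate platform. A fall in light output indicates inhibition.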

Cytochrome P450 2C19 = Cytochrome P450 2C19 (Homo sapiens, UniProt P33261); experiment: Inhibition of human CYP2C19 expressed in baculovirus-infected insect cells using Luciferin-H EGE as substrate in presence of NADPH by P450-Glo luminescence assay; type: ADME; in short: as §4
Cytochrome P450 2D6 = Cytochrome P450 2D6 (Homo sapiens, UniProt P10635); experiment: Inhibition of human CYP2D6 expressed in baculovirus-infected insect cells using Luciferin-ME EGE as substrate in presence of NADPH by P450-Glo luminescence assay; type: ADME; in short: as §4
[7] = Solubility of the compound in water measured after 18 hrs by UV-vis spectroscopic method; type: physicochemical
In short: (§5)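 Saturated suspensions prepared at 100 µM in water, 100 µM in PBS, 200 µM in PBS + 10% DMSO and 10 mM in PBS + 50% DMSO. Held 18 h at 25°C, passed through a 0.2 µm filter, then quantified by UV-Vis absorbance at 312 nm using the calculated extinction coefficient.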

[8] = Solubility of the compound in phosphate buffered saline with 10% DMSO measured after 18 hrs by UV-vis spectroscopic method; type: physicochemical; in short: as §5
[9] = Half-life in BALB/c mouse at 1 mg/kg, iv by LC-MS method; type: ADME, organism-based; conditions: in vivo
In short: (§6)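 BALB/c mice dosed either free (8% DMSO; 1 mg/kg IV or 20 mg/kg oral), or 20 mg/kg oral in 50% w/v hydroxypropyl-β-cyclodextrin, or 20 mg/kg oral in 25% cyclodextrins plus 50% PEG 400. Serial submandibular blood samples stored at -20°C. Plasma measured by isocratic LC-MS (acetonitrile:water 80:20, 0.2 ml/min), quantifier transition m/z 315.0>161.0.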

[10] = Half-life in BALB/c mouse at 20 mg/kg, po as cyclodextrin formulation by LC-MS method; type: ADME, organism-based; conditions: in vivo; in short: as §6
[11] = Drug uptake in BALB/c mouse plasma at 1 mg/kg, iv measured after 30 mins by LC-MS method; type: ADME, organism-based; in short: as §6
[12] = Drug uptake in BALB/c mouse plasma at 1 mg/kg, iv measured after 60 mins by LC-MS method; type: ADME, organism-based; in short: as §6
[13] = Drug uptake in BALB/c mouse plasma at 1 mg/kg, iv measured after 180 mins by LC-MS method; type: ADME, organism-based; in short: as §6
[14] = Drug uptake in BALB/c mouse plasma at 20 mg/kg, po as cyclodextrin/PEG400 formulation measured after 0.25 hrs by LC-MS method; type: ADME, organism-based; in short: as §6
[15] = Drug uptake in BALB/c mouse plasma at 20 mg/kg, po as cyclodextrin/PEG400 formulation measured after 1 hr by LC-MS method; type: ADME, organism-based; in short: as §6
[16] = Drug uptake in BALB/c mouse plasma at 20 mg/kg, po measured after 0.75 hrs by LC-MS method; type: ADME, organism-based; in short: as §6
[17] = Drug uptake in BALB/c mouse plasma at 20 mg/kg, po as 50% cyclodextrin formulation measured after 0.25 hrs by LC-MS method; type: ADME, organism-based; in short: as §6
[18] = Drug uptake in BALB/c mouse plasma at 20 mg/kg, po as 50% cyclodextrin formulation measured after 3 hrs by LC-MS method; type: ADME, organism-based; in short: as §6
[19] = Drug uptake in BALB/c mouse plasma at 20 mg/kg, po as 50% cyclodextrin formulation measured after 24 hrs by LC-MS method; type: ADME, organism-based; in short: as §6
[20] = Lipophilicity, log P of the compound; type: physicochemical; conditions: octanol/water

CYP2C9, sequence (P11712 whole entry): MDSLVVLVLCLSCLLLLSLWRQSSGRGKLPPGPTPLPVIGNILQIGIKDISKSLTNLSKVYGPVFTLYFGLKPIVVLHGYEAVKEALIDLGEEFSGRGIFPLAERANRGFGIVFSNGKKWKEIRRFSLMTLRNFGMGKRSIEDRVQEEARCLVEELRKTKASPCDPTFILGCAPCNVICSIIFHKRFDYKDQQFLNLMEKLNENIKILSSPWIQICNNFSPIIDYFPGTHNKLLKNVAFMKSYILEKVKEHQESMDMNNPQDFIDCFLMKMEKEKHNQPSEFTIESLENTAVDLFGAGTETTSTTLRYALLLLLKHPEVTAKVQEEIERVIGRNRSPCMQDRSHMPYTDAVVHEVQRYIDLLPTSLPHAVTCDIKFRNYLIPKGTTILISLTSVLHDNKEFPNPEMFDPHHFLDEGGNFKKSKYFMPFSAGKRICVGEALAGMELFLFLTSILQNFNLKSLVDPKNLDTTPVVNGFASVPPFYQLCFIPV
Cytochrome P450 2C9, sequence (P11712 whole entry): as above
Cytochrome P450 2C19, sequence (P33261 whole entry): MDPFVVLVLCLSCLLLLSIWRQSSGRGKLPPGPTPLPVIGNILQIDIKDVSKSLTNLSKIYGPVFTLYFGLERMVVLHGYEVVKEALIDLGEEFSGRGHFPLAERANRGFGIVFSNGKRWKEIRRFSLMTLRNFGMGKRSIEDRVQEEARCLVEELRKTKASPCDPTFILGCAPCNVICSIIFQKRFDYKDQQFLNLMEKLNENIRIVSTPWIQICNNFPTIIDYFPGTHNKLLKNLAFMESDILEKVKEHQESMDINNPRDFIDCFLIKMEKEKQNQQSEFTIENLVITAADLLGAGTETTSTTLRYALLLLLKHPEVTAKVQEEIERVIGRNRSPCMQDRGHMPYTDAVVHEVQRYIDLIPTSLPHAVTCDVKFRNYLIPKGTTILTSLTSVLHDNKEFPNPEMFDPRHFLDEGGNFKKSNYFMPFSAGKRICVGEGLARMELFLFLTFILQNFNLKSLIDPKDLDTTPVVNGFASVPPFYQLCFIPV
CYP2C19, sequence (P33261 whole entry): as above
Aurora kinase B, sequence (Q96GD4 whole entry): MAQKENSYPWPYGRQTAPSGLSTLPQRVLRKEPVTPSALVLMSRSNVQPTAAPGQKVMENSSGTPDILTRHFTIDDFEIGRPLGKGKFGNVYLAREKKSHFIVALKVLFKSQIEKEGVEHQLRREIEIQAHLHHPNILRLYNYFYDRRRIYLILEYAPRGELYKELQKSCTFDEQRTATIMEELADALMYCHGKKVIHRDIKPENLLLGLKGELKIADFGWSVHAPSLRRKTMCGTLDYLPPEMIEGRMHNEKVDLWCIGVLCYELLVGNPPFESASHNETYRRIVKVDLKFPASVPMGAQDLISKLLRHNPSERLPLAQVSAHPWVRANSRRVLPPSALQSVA
Cytochrome P450 2D6, sequence (P10635 whole entry): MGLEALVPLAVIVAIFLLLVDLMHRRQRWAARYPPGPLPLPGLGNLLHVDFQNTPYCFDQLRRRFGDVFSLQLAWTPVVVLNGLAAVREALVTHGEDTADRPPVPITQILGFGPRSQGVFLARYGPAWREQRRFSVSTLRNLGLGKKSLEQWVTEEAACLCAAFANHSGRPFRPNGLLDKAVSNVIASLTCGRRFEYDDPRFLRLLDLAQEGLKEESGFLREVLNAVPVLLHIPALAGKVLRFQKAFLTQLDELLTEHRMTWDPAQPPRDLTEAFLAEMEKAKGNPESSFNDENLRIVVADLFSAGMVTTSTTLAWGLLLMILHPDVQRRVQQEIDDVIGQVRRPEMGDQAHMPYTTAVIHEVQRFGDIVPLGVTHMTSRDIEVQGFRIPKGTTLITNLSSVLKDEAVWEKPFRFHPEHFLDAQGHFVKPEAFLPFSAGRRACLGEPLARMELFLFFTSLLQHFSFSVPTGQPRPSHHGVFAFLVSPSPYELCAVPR

- pEC50 [1]: 5.38
- inhibition at 1 h, 10 µM (Aurora kinase B): -6.8%
- inhibition at 10 µM (CYP2C9): 19%
- pIC50 (Cytochrome P450 2C9): 4.38
- inhibition at 10 µM (CYP2C19): 49.2%
- pIC50 (Cytochrome P450 2C19): 5.11
- pIC50 (Cytochrome P450 2D6): 5.17
- solubility at 18 h [7]: 0.91 µM (≈ 0.286 µg/mL)
- solubility at 18 h [8]: 11.4 µM (≈ 3.59 µg/mL)
- half-life [9]: 62.5 min
- half-life [10]: 36.7 min
- concentration at 0.5 h [11]: 55 nM
- concentration at 1 h [12]: 21 nM
- concentration at 3 h [13]: 5 nM
- concentration at 0.25 h [14]: 48 nM
- concentration at 1 h [15]: 18 nM
- concentration at 0.75 h [16]: 12 nM
- concentration at 0.25 h [17]: 1100 nM
- concentration at 3 h [18]: 10 nM
- concentration at 24 h [19]: 5 nM
- logP [20]: 3.59
Compound: COc1cccc(/C=C/C(=O)c2cc(OC)c(OC)cc2O)c1
- inhibition at 10 µM [2]: 100%
- GI50 [3]: 12.4 µM
- viability at 10 µM [4]: 96.1%
- GI50 [5]: 10.8 µM
- Activity (786-0): 3.6%
- pIC50 [6]: 4.84
